Test results reported in ChEMBL document CHEMBL3792315, “Potent, Selective, and CNS-Penetrant Tetrasubstituted Cyclopropane Class IIa Histone Deacetylase (HDAC) Inhibitors” (ACS Med Chem Lett, 2016).
Values belong to the compound of their own block, whether it stands above or below them.

What was measured:
[1] = Apparent permeability across apical to basolateral side in MDCK cells expressing MDR1; assay type: ADME, cell-based, Canis lupus familiaris; conditions: dog
[2] = Oral bioavailability in C57Bl/6 mouse plasma at 10 mg/kg; assay type: ADME, organism-based
Plasma [3] = experiment: Dose normalized AUC in C57Bl/6 mouse plasma at 10 mg/kg, po; assay type: ADME, organism-based; conditions: in vivo
Outline: (§1)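 A single 10 mg/kg oral gavage dose was given to fed male C57Bl/6 mice. Concentrations were measured in plasma, brain and muscle to derive Cmax, Tmax and AUC, with Cmax and AUC normalised to dose.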

Brain [4] = experiment: Dose normalized AUC in C57Bl/6 mouse brain at 10 mg/kg, po; assay type: ADME, organism-based; conditions: in vivo; outline: as §1
Muscle tissue [5] = experiment: Dose normalized AUC in C57Bl/6 mouse muscle at 10 mg/kg, po; assay type: ADME, organism-based; conditions: in vivo; outline: as §1
Plasma [6] = experiment: Dose normalized Cmax in C57Bl/6 mouse plasma at 10 mg/kg, po; assay type: ADME, organism-based; conditions: in vivo; outline: as §1
Brain [7] = experiment: Dose normalized Cmax in C57Bl/6 mouse brain at 10 mg/kg, po; assay type: ADME, organism-based; conditions: in vivo; outline: as §1
Muscle tissue [8] = experiment: Dose normalized Cmax in C57Bl/6 mouse muscle at 10 mg/kg, po; assay type: ADME, organism-based; conditions: in vivo; outline: as §1
[9] = Tmax in C57Bl/6 mouse plasma at 10 mg/kg, po; assay type: ADME, organism-based; outline: as §1
[10] = Tmax in C57Bl/6 mouse brain at 10 mg/kg, po; assay type: ADME, organism-based; outline: as §1
[11] = Tmax in C57Bl/6 mouse muscle at 10 mg/kg, po; assay type: ADME, organism-based, Muscle tissue; outline: as §1
[12] = Volume of distribution at steady state in C57Bl/6 mouse plasma at 5 mg/kg, iv; assay type: ADME, organism-based; conditions: read-out: Vdss
Outline: (§2)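 Fed male C57Bl/6 mice were dosed intravenously, and plasma was sampled to derive half-life, plasma clearance and steady-state volume of distribution. The iv dose differed per compound (5, 1 or 2.5 mg/kg).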

[13] = Volume of distribution at steady state in C57Bl/6 mouse plasma at 2.5 mg/kg, iv; assay type: ADME, organism-based; conditions: read-out: Vdss; outline: as §2
[14] = Volume of distribution at steady state in C57Bl/6 mouse plasma at 1 mg/kg, iv; assay type: ADME, organism-based; conditions: read-out: Vdss; outline: as §2

- Papp A→B [1]: 39.1 ×10⁻⁶ cm/s
SMILES: Cc1cnc(-c2ccc([C@@H]3[C@@H](c4ccccc4)[C@@]3(C)C(=O)NO)cc2)nc1

- Papp A→B [1]: 37.5 ×10⁻⁶ cm/s
SMILES: Cc1cnc(-c2ccc([C@H]3[C@H](C(=O)NO)[C@@H]3c3ccccc3)cc2)nc1

- Papp A→B [1]: < 1 ×10⁻⁶ cm/s
SMILES: O=C(NO)[C@]1(F)[C@H](c2ccccc2)[C@H]1c1ccc(-c2ncc(Cl)cn2)cc1

- Papp A→B [1]: 48.7 ×10⁻⁶ cm/s
SMILES: O=C(NO)[C@]1(F)[C@H](c2ccccc2)[C@H]1c1ccc(-c2cnco2)cc1

- bioavailability [2]: 100%
- AUC/dose (Plasma [3]): 110 nM·kg·h/mg
- AUC/dose (Brain [4]): 830 nM·kg·h/mg
- AUC/dose (Muscle tissue [5]): 330 nM·kg·h/mg
- Cmax/dose (Plasma [6]): 97 nM·kg/mg
- Cmax/dose (Brain [7]): 570 nM·kg/mg
- Cmax/dose (Muscle tissue [8]): 320 nM·kg/mg
- Tmax [9]: 30 min
- Tmax [10]: 30 min
- Tmax [11]: 30 min
- Vd [12]: 4.1 L/kg
SMILES: O=C(NO)[C@@H]1[C@H](c2ccccc2)[C@H]1c1ccc(-c2ncc(F)cn2)cc1

- Papp A→B [1]: 19.2 ×10⁻⁶ cm/s
- bioavailability [2]: 100%
- AUC/dose (Plasma [3]): 660 nM·kg·h/mg
- AUC/dose (Brain [4]): 580 nM·kg·h/mg
- AUC/dose (Muscle tissue [5]): 300 nM·kg·h/mg
- Cmax/dose (Plasma [6]): 150 nM·kg/mg
- Cmax/dose (Brain [7]): 120 nM·kg/mg
- Cmax/dose (Muscle tissue [8]): 56 nM·kg/mg
- Tmax [9]: 15 min
- Tmax [10]: 60 min
- Tmax [11]: 30 min
- Vd [13]: 10 L/kg
SMILES: O=C(NO)[C@]1(F)[C@H](c2ccccc2)[C@H]1c1ccc(-c2ncc(OC(F)F)cn2)cc1

- Papp A→B [1]: 38 ×10⁻⁶ cm/s
SMILES: O=C(NO)[C@@H]1[C@H](c2ccccc2)[C@H]1c1ccc(-c2ncc(Cl)cn2)cc1

- Papp A→B [1]: 12.9 ×10⁻⁶ cm/s
SMILES: O=C(NO)[C@@H]1[C@H](c2ccccc2)[C@H]1c1ccc(-c2ncc(OC(F)F)cn2)cc1

- Papp A→B [1]: 41.8 ×10⁻⁶ cm/s
- bioavailability [2]: 79%
- AUC/dose (Plasma [3]): 480 nM·kg·h/mg
- AUC/dose (Brain [4]): 1900 nM·kg·h/mg
- AUC/dose (Muscle tissue [5]): 640 nM·kg·h/mg
- Cmax/dose (Plasma [6]): 180 nM·kg/mg
- Cmax/dose (Brain [7]): 780 nM·kg/mg
- Cmax/dose (Muscle tissue [8]): 290 nM·kg/mg
- Tmax [9]: 15 min
- Tmax [10]: 30 min
- Tmax [11]: 30 min
- Vd [14]: 5.1 L/kg
SMILES: O=C(NO)[C@]1(F)[C@H](c2ccccc2)[C@H]1c1ccc(-c2ncc(F)cn2)cc1

- Papp A→B [1]: 7 ×10⁻⁶ cm/s
SMILES: O=C(NO)[C@]1(F)[C@H](c2ccccc2)[C@H]1c1ccc(-c2nccc(C(F)(F)F)n2)cc1

- Papp A→B [1]: 36.9 ×10⁻⁶ cm/s
SMILES: Cc1cnc(-c2ccc([C@@H]3[C@@H](c4ccccc4)[C@@]3(F)C(=O)NO)cc2)nc1

- Papp A→B [1]: 11.4 ×10⁻⁶ cm/s
SMILES: O=C(NO)[C@@H]1[C@H](c2ccccc2)[C@H]1c1ccc(-c2nccc(C(F)(F)F)n2)cc1
